# Laboratory results: ChEMBL document CHEMBL5352499, “Differentiating Inhibition Selectivity and Binding Affinity of Isocitrate Dehydrogenase 1 Variant Inhibitors” (J Med Chem, 2023)
# Calls of active or inactive are those of the source. The calls are words filed in the database; no cut-off is given here.
# Columns and labels:
# [1] = target: T1, Isocitrate dehydrogenase [NADP] cytoplasmic (Homo sapiens, UniProt O75874, R132H); assay: Inhibition of recombinant IDH1 R132H mutant (unknown origin) expressed in Escherichia coli BL21(DE3) pLysS cells using 2OG as substrate assessed as 2OG conversion to 2HG incubated for 60 mins in presence of NADPH by spectrophotometric analysis
# [2] = Selectivity index, ratio of IC50 for recombinant wildtype IDH1 expressed in Escherichia coli BL21(DE3) pLysS cells to IC50 for recombinant IDH1 R132H mutant (unknown origin) expressed in Escherichia coli BL21(DE3) pLysS cells
# [3] = target: T2, Isocitrate dehydrogenase [NADP] cytoplasmic (Homo sapiens, UniProt O75874); details: dose 3-100 µM
# [4] = test system: Isocitrate dehydrogenase [NADP] cytoplasmic (Homo sapiens), O75874 [R132H]; details: dose 3-100 µM
# [5] = target: T2, Isocitrate dehydrogenase [NADP] cytoplasmic; assay: Binding affinity to human recombinant IDH1 expressed in Escherichia coli BL21(DE3) pLysS cells assessed as dissociation constant by non-denaturing mass spectroscopic analysis
# [6] = target: T1, Isocitrate dehydrogenase [NADP] cytoplasmic; assay: Binding affinity to human recombinant IDH1 R132H mutant expressed in Escherichia coli BL21(DE3) pLysS cells assessed as dissociation constant by non-denaturing mass spectroscopic analysis
# [7] = target: T2, Isocitrate dehydrogenase [NADP] cytoplasmic; assay: Binding affinity to recombinant wildtype IDH1 (unknown origin) expressed in Escherichia coli BL21(DE3) pLysS cells incubated in presence of MgCl2 by NMR analysis
# [8] = test system: Isocitrate dehydrogenase [NADP] cytoplasmic (Homo sapiens), O75874 [R132H]; assay: Binding affinity to recombinant IDH1 R132H mutant (unknown origin) expressed in Escherichia coli BL21(DE3) pLysS cells incubated in presence of MgCl2 by NMR analysis
# [9] = target: T2, Isocitrate dehydrogenase [NADP] cytoplasmic; assay: Binding affinity to recombinant IDH1 (unknown origin) expressed in Escherichia coli BL21(DE3) pLysS cells incubated in presence of MgCl2 by ITC assay
# How it was run: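 Homodimeric wt IDH1 in 50 mM tris–HCl, pH 7.5; cell 40 μM protein (4% v/v DMSO), titrant 200 or 400 μM compound (2% or 4% DMSO). 25 °C, stirring 750 rpm, 19 injections (0.4 μL then 18 × 2.0 μL, 150 s apart); thermodynamic parameters fitted from the heats.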
# [10] = test system: Isocitrate dehydrogenase [NADP] cytoplasmic (Homo sapiens), O75874 [R132H]; assay: Binding affinity to recombinant IDH1 R132H mutant (unknown origin) expressed in Escherichia coli BL21(DE3) pLysS cells incubated in presence of MgCl2 by ITC assay
# How it was run: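 IDH1 R132H homodimer in 50 mM tris–HCl, pH 7.5; 40 μM protein in cell (4% v/v DMSO) titrated at 25 °C with 200 or 400 μM compound (2% or 4% DMSO), 19 injections (0.4 μL, then 2.0 μL × 18, 150 s spacing), 750 rpm; thermodynamic parameters from fitted isotherm.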
# [11] = test system: Isocitrate dehydrogenase [NADP] cytoplasmic (Homo sapiens), O75874 [R132H]; details: dose 42.0 µM
# T1 sequence (O75874 2-414 R132H limits assumed): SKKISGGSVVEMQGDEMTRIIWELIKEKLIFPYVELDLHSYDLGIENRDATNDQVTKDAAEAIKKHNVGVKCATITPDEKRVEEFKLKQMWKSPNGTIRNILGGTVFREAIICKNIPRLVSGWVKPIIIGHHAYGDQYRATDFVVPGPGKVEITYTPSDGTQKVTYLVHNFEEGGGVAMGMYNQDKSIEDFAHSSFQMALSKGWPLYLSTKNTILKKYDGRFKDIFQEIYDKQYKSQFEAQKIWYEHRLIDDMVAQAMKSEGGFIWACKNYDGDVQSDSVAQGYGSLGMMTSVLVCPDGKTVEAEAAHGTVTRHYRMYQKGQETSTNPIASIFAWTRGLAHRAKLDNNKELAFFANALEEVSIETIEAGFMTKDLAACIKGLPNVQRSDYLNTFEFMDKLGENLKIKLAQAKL
# Sequence of Isocitrate dehydrogenase [NADP] cytoplasmic (Homo sapiens), O75874 [R132H] (O75874 whole entry R132H): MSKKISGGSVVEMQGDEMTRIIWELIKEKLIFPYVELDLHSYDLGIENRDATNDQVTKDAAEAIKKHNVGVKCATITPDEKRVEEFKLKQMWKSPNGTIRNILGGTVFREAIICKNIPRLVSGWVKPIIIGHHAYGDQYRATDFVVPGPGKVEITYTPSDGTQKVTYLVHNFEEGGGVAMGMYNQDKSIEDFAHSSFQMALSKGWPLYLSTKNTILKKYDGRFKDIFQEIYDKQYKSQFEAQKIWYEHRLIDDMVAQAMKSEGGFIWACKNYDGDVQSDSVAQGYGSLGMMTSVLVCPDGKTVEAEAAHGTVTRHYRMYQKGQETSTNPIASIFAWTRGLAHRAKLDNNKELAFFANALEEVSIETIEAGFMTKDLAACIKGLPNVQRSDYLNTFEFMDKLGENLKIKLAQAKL
# T2 sequence (O75874 whole entry): as the sequence (O75874 whole entry R132H) above, with H132R counted along it
compound,measurement,setting,value
Cc1ccccc1C(C(=O)NC1CCCCC1)N(C(=O)Cn1cnc2ccccc21)c1cccc(F)c1 (stereo not drawn),IC50,[1],0.073 µM
same,Ratio IC50,[2],> 556
same,ΔTm,[3],8.1 °C
same,ΔTm,[4],6.6 °C
COc1c(C)cc(NC(=O)c2nn(Cc3ccc(F)cc3)c3c2CN(C(=O)c2ccc[nH]2)C[C@]3(C)C(N)=O)cc1C,Kd,[5],24 µM
same,Kd,[6],23 µM
same,Activity,[7],Active
same,Activity,[8],Active
same,Activity,[9],Active
same,Activity,[10],Active
Cc1ccccc1C(C(=O)NC1CCCCC1)N(C(=O)Cn1ccnc1C)c1cccc(F)c1 (stereo not drawn),Kd,[6],98 µM
CC(=O)N1CCN(Cc2ccc([C@H](C)Nc3nccc(N4C(=O)OC[C@@H]4C(C)C)n3)cc2)CC1,ΔTm,[4],11.7 °C
same,ΔTm,[11],11.2 °C
